Laboratory results from ChEMBL document CHEMBL4837218, “Synthesis and in vitro antitumour activity of 4(R)-methyl-3-O-phosphonomethyl-α-l-threose nucleosides” (Eur J Med Chem, 2021).

Key:
MCF7 = test: Anticancer activity against human MCF7 cells assessed as inhibition of cell growth measured after 72 hrs by MTT assay; assay type: functional, cell-based; settings: MCF7, 72 h
Procedure, shortened: (§1)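 Cells seeded at 3000 exponentially growing cells/well and incubated 12 h at 37 °C. Medium then replaced with fresh medium containing graded compound concentrations for 72 h; 5-FU positive control. MTT (5 mg/mL solution) added for 4 h, formazan dissolved in DMSO, absorbance read at 570 nm (reference 630 nm). Relative percentage inhibition of viable cells calculated; IC50 reported as mean ± standard deviation.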

HeLa = test: Anticancer activity against human HeLa cells assessed as inhibition of cell growth measured after 72 hrs by MTT assay; assay type: functional, cell-based; procedure, shortened: as §1
MGC-803 = test: Anticancer activity against human MGC-803 cells assessed as inhibition of cell growth measured after 72 hrs by MTT assay; assay type: functional, cell-based; settings: MGC-803, 72 h; procedure, shortened: as §1
[1] = system: Human immunodeficiency virus 1; test: Anti-HIV activity against HIV-1 3B infected in human MT4 cells assessed as protection against virus-induced cytopathicity measured after 5 days by MTT assay; assay type: functional, organism-based; settings: Human immunodeficiency virus 1, 3B, MT4, 120 h

For `C[C@H]1O[C@@H](n2cc(F)c(=O)[nH]c2=O)[C@H](O)[C@H]1OCP(=O)(O)O`, the IC50 (MCF7) was over 16 µM, the IC50 (HeLa) was over 16 µM and the IC50 (MGC-803) was over 16 µM.
`C[C@H]1O[C@@H](n2ccc(=O)[nH]c2=O)[C@H](O)[C@H]1OCP(=O)(O)O` showed an IC50 (MCF7) of over 16 µM, an IC50 (HeLa) of over 16 µM and an IC50 (MGC-803) of over 16 µM.
`C[C@H]1O[C@@H](n2cc(F)c(N)nc2=O)[C@H](O)[C@H]1OCP(=O)(O)O` showed an IC50 (MCF7) of over 16 µM, an IC50 (HeLa) of over 16 µM and an IC50 (MGC-803) of over 16 µM.
`Cc1cn([C@H]2C[C@@H](OCP(=O)(O)O)CO2)c(=O)[nH]c1=O` gave an EC50 [1] of 6.59 µM.
`C[C@H]1O[C@@H](n2cc(Cl)c(=O)[nH]c2=O)[C@H](O)[C@H]1OCP(=O)(O)O` was tested, and the IC50 (MCF7) was over 16 µM, the IC50 (HeLa) was over 16 µM and the IC50 (MGC-803) was over 16 µM.
`C[C@H]1O[C@@H](n2cnc3c(N)ncnc32)[C@H](O)[C@H]1OCP(=O)(O)O` showed an IC50 (MCF7) of over 16 µM, an IC50 (HeLa) of over 16 µM and an IC50 (MGC-803) of over 16 µM.
In the case of `Cc1cn([C@@H]2O[C@H](C)[C@H](OCP(=O)(O)O)[C@H]2O)c(=O)[nH]c1=O`, the IC50 (MCF7) is reported as over 16 µM, the IC50 (HeLa) is reported as over 16 µM and the IC50 (MGC-803) is reported as over 16 µM.
`Nc1ncnc2c1ncn2[C@H]1C[C@@H](OCP(=O)(O)O)CO1` showed an EC50 [1] of 2.5 µM.
`C[C@H]1O[C@@H](n2ccc(N)nc2=O)[C@H](O)[C@H]1OCP(=O)(O)O` showed an IC50 (MCF7) of over 16 µM, an IC50 (HeLa) of over 16 µM and an IC50 (MGC-803) of over 16 µM.
